Publication PMC5736457 (European journal of medicinal chemistry, 2017)
Read-outs that look alike come from different tables or passages of the source.

Legend:
[1] = system: MCF10A, the human breast epithelial cell line; assay: MTT cell viability assay, normal MCF10A cells; format: cell-based; details: 25 μM, 48 h
[2] = system: CHL-1 and UACC 903 melanoma cells; assay: MTT cell viability assay, values stated jointly for CHL-1 and UACC 903; format: cell-based; details: Homo sapiens, read-out: IC50, CHL-1 and UACC 903 stated jointly in text
In short: (§1)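 Cells kept in DMEM with 10% FBS and penicillin/streptomycin at 37 °C. Seeded at 3,000 cells/well and treated in triplicate with a test compound series (0.5–25 μM for 48 h; 72 h exposure also run for CHL-1/UACC 903). MTT (5 mg/mL stock in PBS) added for 3 h at 37 °C, formazan dissolved in DMSO, absorbance read at 570 nm with 630 nm background subtracted. IC50 from non-linear curve fits.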

UACC903 melanoma cells = assay: Live/Dead assay, UACC903 cells; format: cell-based, human
In short: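 2 × 10^5 cells incubated with test compound (25 and 50 μM) for 24 h at 37 °C. Cells then stained with 5 μM ethidium homodimer plus 5 μM calcein-AM for 30 min at 37 °C. Imaged by fluorescence microscopy: green esterase-retained calcein marks live cells, red marks membrane-damaged dead cells. Percentage of dead cells quantified from images.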

[3] = system: PARP, Bcl-2, Bcl-xL, Survivin in CHL-1 and UACC903 melanoma cells; assay: Western blot of survival and apoptosis proteins; format: cell-based, human; details: CHL-1 and UACC903, 24 h
In short: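 CHL-1 and UACC903 cells (2 × 10^6) treated with test compound at set concentrations for 24 h. Whole-cell lysates resolved by SDS-PAGE and transferred to PVDF. Blots probed for PARP, […], survivin and Bcl-xL, with β-actin as loading control, and detected by enhanced chemiluminescence.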

UACC903 cells = assay: Annexin V and Caspase 3/7 activity assays; format: cell-based, human; details: UACC903, 24 h; for cells positive for Annexin V, Caspase 3/7 activity and 7-AAD: concentration not stated at place (25 and 50 μM tested)
In short: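 UACC903 cells exposed to test compound at 25 and 50 μM for 24 h. Floating and adherent cells analysed on a Muse cell analyzer using two kits. The Annexin V/7-AAD kit sorts cells into live, early apoptotic (Annexin V+/7-AAD−), late apoptotic (double positive) and necrotic (7-AAD only) quadrants. The caspase-3/7 kit uses NucView, a DEVD-linked DNA dye released by active caspase 3/7, plus 7-AAD as dead-cell marker.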

[4] = system: cancer cell lines (UACC903, MCF-7 and MDA-MB-231); assay: MTT cell viability at 25 μM, values stated jointly for cancer cell lines; format: cell-based; details: 48 h, read-out: cell viability of cancer cell lines
[5] = system: 1205Lu and A375M cell lines; assay: MTT cell viability assay, values stated jointly for 1205Lu and A375M; format: cell-based; details: Homo sapiens, 48 h, read-out: IC50, 1205Lu and A375M stated jointly in text
In short: as §1

[6] = system: Panc-1, MDA-MB-231, MCF-7 and HCT116 cells; format: cell-based; details: 48 h, read-out: IC50s against all the cell lines tested (Panc-1, MDA-MB-231, MCF-7, HCT116)
[7] = system: CHL-1 (BRAF wild-type) melanoma cells; assay: MTT cell viability assay, CHL-1 melanoma cells; format: cell-based; details: Homo sapiens, CHL-1, 72 h, read-out: Melanoma cells IC50 (μM) CHL-1
[8] = system: UACC 903 (BRAF-mutant) melanoma cells; assay: MTT cell viability assay, UACC 903 melanoma cells; format: cell-based; details: Homo sapiens, UACC-903, 72 h, read-out: Melanoma cells IC50 (μM) UACC 903

| SMILES | potency towards melanoma cells (UACC903) as compared to normal MCF10A cells [1] | IC50 ([2]; 48 h) [µM] | IC50 ([2]; 72 h) [µM] | cell death in Live/Dead assay, human melanoma cells (UACC903 melanoma cells; 25 μM concentration, cell line not specified at place) | PARP cleavage (Western blot) [3] | levels of anti-apoptotic proteins Bcl-2, Bcl-xL and Survivin (Western blot) [3] | necrotic death (cells only positive for 7-AAD) (UACC903 cells) | cells positive for Annexin V, Caspase 3/7 activity and 7-AAD (UACC903 cells) | viability at 25 µM [4] [%] | IC50 [5] [µM] | IC50 [6] [µM] | cell death in Live/Dead assay, UACC903 (UACC903 melanoma cells; 25 μM, 24 h) [%] | IC50 [7] [µM] | IC50 [8] [µM] |
| --- | --- | --- | --- | --- | --- | --- | --- | --- | --- | --- | --- | --- | --- | --- |
| O=C1NC(=S)NC(=O)C1=C/C=C/c1cccs1 [Compound 2b, 5-(3-Thiophen-2-yl-allylidene)-2-thioxo-dihydro-pyrimidine-4,6-dione] | three-fold more potent | 6.5 to 8.1 | 3.8 to 4 | 65–70% | induced PARP cleavage | reduced the levels of anti-apoptotic proteins Bcl-2, Bcl-xL and Survivin in a dose-dependent manner | not detected | More than 70% | 20 to 30 | 10.6 to 14.8 | – | – | – | – |
| O=C1NC(=S)NC(=O)C1=C/C=C/c1cccc2ccccc12 [Compound 2d, 5-(3-Naphthalen-1-yl-allylidene)-2-thioxo-dihydro-pyrimidine-4,6-dione] | – | – | – | – | – | – | – | – | – | – | 3.6 to 7.9 | – | – | – |
| O=C1NC(=S)N(c2ccccc2)C(=O)/C1=C/C=C/c1cccs1 [Compound 8b, 1-Phenyl-5-(3-thiophen-2-yl-allylidene)-2-thioxo-dihydro-pyrimidine-4,6-dione] | three-fold more potent | 6.5 to 8.1 | 3.8 to 4 | – | induced PARP cleavage | reduced the levels of anti-apoptotic proteins Bcl-2, Bcl-xL and Survivin in a dose-dependent manner | not detected | More than 70% | 20 to 30 | 10.6 to 14.8 | – | 25 | – | – |
| CCCS(=O)(=O)Nc1ccc(F)c(C(=O)c2c[nH]c3ncc(-c4ccc(Cl)cc4)cc23)c1F [PLX-4032, vemurafenib] | – | – | – | – | – | – | – | – | – | – | – | – | 13.7 ± 1.7 | 3.6 ± 1.1 |
